Assay outcomes deposited in PubChem BioAssay by Johns Hopkins Ion Channel Center.
Shown are actives, neighbours in structure and some others; about 3.8% of the full set was active somewhere.
KCNQ1 act: potentiates or activates the human KCNQ1 potassium channel; B-score at 10 µM; AID 2648; P51787; 310,000 tested, 0.35% active; CHO-K1 KCNQ1, thallium flux FluxOR fluorescence; active compounds read high;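 active = fluorescence ratio B-score, a plate-corrected score, at least three library SD, with initial intensity B-score within 5 SD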
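assay system = CHO-K1 cells stably expressing KCNQ1 | medium = assay buffer, equal DMSO in all wells | timing = 37 °C overnight plating, 90-min dark dye load, 20-min compound pretreatment | measured by = kinetic FluxOR thallium fluorescence, 10-s 1-Hz baseline, 110-s post-stimulus read | measure = fluorescence change relative to baseline, converted to B score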
Kir21 block: blocks the mouse Kir2.1 inward-rectifier potassium channel; B-score at 10 µM; AID 1672; 310,000 tested, 0.85% active; P35561; HEK293-Kir2.1, FluxOR thallium flux fluorescence; active compounds read low;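 active = fluorescence ratio B-score at or below minus 3 SD of library scores, with starting-brightness B-score within 2 SD, cut at about -4.2 in these data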;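 also: channel flux triggered by added potassium and thallium sulfate stimulus; B-score of peak minus minimum fluorescence over baseline after thallium stimulus; more negative B-score means stronger Kir2.1 block with less thallium influx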
KCNK9 block: inhibitors of human KCNK9 two-pore domain potassium channel. HEK293 KCNK9, FluxOR thallium flux fluorescence; active compounds read low. Q9NPC2. AID 488922. B-score at 10 µM. 310,000 tested, 1.2% active;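 active = ratio B-score over 3 SD below the library mean, with starting fluorescence within 5 SD of its mean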;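 also: negative B-score means less thallium flux so channel inhibition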
KCNQ1 block: human KCNQ1 channel inhibition. CHO-K1 KCNQ1, FluxOR thallium flux fluorescence; active compounds read high. B-score at 10 µM. 310,000 tested, 1.3% active;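 active = compounds whose thallium flux B-score, printed positive for inhibition, exceeds three library SD while starting fluorescence stays within three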;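 also: channel opened by potassium depolarization with thallium stimulus after 20 min compound exposure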
KCNK3 block: human KCNK3 channel inhibition, primary screen. O14649. CHO-KCNK3 thallium flux, FluxOR fluorescence; active compounds read low. B-score at 10 µM. 340,000 tested, 0.84% active. AID 602410;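 active = B-score under library mean minus 4 SD, starting fluorescence ratio at most library mean plus 5 SD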;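 also: more negative B-score means stronger inhibition of thallium flux through KCNK3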
hERG protect: hERG (human) protection from proarrhythmic block. Q12809. CHO-hERG, FluxOR thallium flux, dofetilide IC70 present. activation (rescue from dofetilide block), less the hit threshold, % at 10 µM. 310,000 tested, 0.51% active. AID 1511;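 active = activation above the mean of controls blocked by dofetilide plus 5 SD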;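 also: thallium influx through hERG after potassium depolarization seen as dye fluorescence rise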
* marks the source's active call; other numbers are inactive results; i = inactive; . = no result shown.

SMILES	KCNQ1 act	Kir21 block	KCNK9 block	KCNQ1 block	KCNK3 block	hERG protect
O=C(/C=C/c1ccccc1Br)c1ccc2c(c1)OCO2	i	0	i	i	i	-11
CCc1ccc2nc(N=C(N)N)nc(C)c2c1	i	-6.1*	i	i	i	-10
COc1ccccc1CNC(=O)c1cc(-c2ccccc2C)n(CC2CC(c3cccc([N+](=O)[O-])c3)=NO2)n1 (centres undefined)	.	.	.	.	i	.
CCOc1ccc(C(=O)C(C)OC(=O)c2nc(Cl)ccc2Cl)cc1 (centres undefined)	i	0.89	i	i	i	-5
Cc1ccccc1Cn1ccc(=NCc2ccccc2)cc1	i	-5.5*	i	i	.	-11
CCN(CC)C(=S)NC(=O)c1ccc(OC)c(Br)c1	8*	-0.04	i	i	i	3
CCC(C)Sc1cccc(-c2nc3cc(C)ccn3c2NCc2ccccc2)c1 (centres undefined)	i	-1.4	i	8*	i	-5
COc1ccc(CC2=CC(=O)c3ccccc3C2=O)cc1	i	-2.6	i	8*	i	-6
COc1ccc(-c2nsc3c(N4CCCCC4)ncnc23)cc1	i	-2.2	i	i	i	8.0*
CCC(C)[C@H](NC(=O)C1CC(=O)N(c2ccc3c(c2)OCCO3)C1)C(=O)N1CCCCC1 (some centres undefined)	i	0.23	i	i	i	-7
CC(/C=C1\SC(=S)N(c2ccc(C(=O)O)cc2)C1=O)=C\c1ccccc1	i	2.1	i	i	i	5.1*
O=C1NC(=O)/C(=C/c2cc3c(cc2Br)OCO3)S1	i	1.1	i	i	i	7.0*
CCN(CCNCC(O)COCc1ccc(Cl)cc1)c1cccc(C)c1 (centres undefined)	i	-7.5*	i	i	i	-20
Cc1ccc(S(=O)(=O)NCCC(=O)N2CCC(Cc3ccccc3)CC2)cc1	i	0.56	i	i	i	-11
COc1ccc(/C=N/Nc2nc(Nc3ccccc3)nc(N3CCCCC3)n2)cc1OC	i	0.62	i	7*	i	-13
COc1cc(Cl)cc(/C=N/NC(N)=O)c1O	i	-1.1	i	i	i	-8
COc1cccc(N2CCN(c3nc(C)cc(=O)[nH]3)CC2)c1	i	0.57	i	i	i	-7
CCCCCCC[C@@H](C/C=C/CCC(=O)N(C)C/C(=C/Cl)C/C(=C\C(=O)N1CC(OC)=CC1=O)OC)OC	.	.	.	.	-8.8*	.
CCOC(=O)CC(=O)CSc1nc2c(sc(=S)n2-c2ccccc2)c(=O)[nH]1	i	0.88	i	i	i	-10
O=C(O)c1cc(-c2ccc(-c3c(-c4ccc5c(c4)OCO5)noc3-c3ccsc3)cc2)nc2ccccc12	i	1.7	i	i	i	-14
Cc1sc(-c2ccccn2)nc1OC(=O)c1cccc(Cl)c1Cl	i	0.09	i	i	i	5.8*
CSc1nsc(/C=C/Nc2ccc(C)c(C)c2)c1C#N	i	-0.5	i	i	i	-8
COc1ccccc1N(CC(=O)NCCSCc1ccc(C)cc1)S(=O)(=O)c1ccccc1	i	0.04	i	10*	i	-18
Cc1cc(C)c(OCC(=O)NCC2CCCO2)c(C)c1 (centres undefined)	i	-0.65	i	i	i	-1
COc1ccc(-n2nc(C(=O)c3cccs3)cc(-c3nc4ccccc4[nH]3)c2=N)cc1	i	0.18	i	i	i	-11
SMILES	KCNQ1 act	Kir21 block	KCNK9 block	KCNQ1 block	KCNK3 block	hERG protect
O=C(CNCc1ccccc1Cl)Nc1cc(S(=O)(=O)N2CCOCC2)ccc1Cl	.	.	.	.	i	.
CC(C)NS(=O)(=O)c1ccc(NC(=O)C(C)OC(=O)C2CCC2)cc1 (centres undefined)	.	.	.	.	i	.
CC(=O)Nc1sc(N/N=C/c2ccc(C)cc2)nc1-c1ccc(C)cc1	i	0	i	i	i	-3
COC(=O)c1ccccc1-c1ccc(/C=N/Nc2nc(N3CCCC3)nc(N3CCCC3)n2)o1	i	0.66	i	6*	i	-14
OC(CN1CCCCC1)Cn1c2ccccc2c2ccccc21 (centres undefined)	i	1.2	i	i	i	-5
COc1ccc(-c2nn(CCC#N)cc2C(=O)Nc2cccc(C(=O)O)c2)cc1[N+](=O)[O-]	i	-0.08	i	i	i	-11
Cc1cc(C)nc(NC(=O)c2cc(-c3ccc(C)s3)nc3ccccc23)c1	i	2.5	i	6*	i	-5
CC1CCN(c2ccccc2NC(=S)NC(=O)c2ccco2)CC1	i	0.35	i	i	i	4
COc1ccccc1CN=C1Nc2ccccc2CS1	i	-13*	i	i	i	-10
O=C(NCC1CCCN1S(=O)(=O)c1ccccc1)c1cccc(Cl)c1 (centres undefined)	i	-0.69	i	i	i	-13
Cc1cccc(CS(=O)(=O)c2nnc([C@H](Cc3ccccc3)NC(=O)OC(C)(C)C)o2)c1	i	-8.1*	i	i	i	-22
O=C1/C(=C/c2cccc(O)c2)SC(=S)N1CC1CCCO1 (centres undefined)	i	0.09	i	i	i	-5
CN1CCN(NC(=O)Nc2cccc(F)c2)CC1	i	-0.61	i	8*	i	-7
CC(C)c1cccc(C(C)C)c1OCCCCCN1CCOCC1	i	-5.1*	i	i	i	-6
CCNC(=S)NNC(=O)c1cc(-c2cccc(OC)c2)nc2ccccc12	i	0.62	i	6*	i	-20
O=[N+]([O-])c1ccc(SNc2ccccc2)c([N+](=O)[O-])c1	.	.	.	.	i	.
O=C(O)CN1C(=O)C(=O)N(Cc2ccc(C(F)(F)F)cc2)C1=O	i	0.12	i	i	i	5.4*
CC(C)C(c1nnnn1Cc1ccccc1)N1CCc2ccccc2C1 (centres undefined)	i	-0.56	i	i	i	-9
Cc1cccc(-c2nnc(SCc3ccc(C#N)cc3)n2Cc2ccco2)c1	i	-5.3*	i	i	i	-17
O=C1OCC2=C1C(c1ccc(F)cc1)Sc1ccccc1N2 (centres undefined)	i	-0.89	i	i	i	6.0*
CCCCC(C(=O)NC(C)(C)C)N(Cc1ccccc1Cl)C(=O)c1snc(C(N)=O)c1N (centres undefined)	i	0.09	i	6*	i	-16
CCC/C=C(\CCC)C(NS(=O)(=O)c1cccc2cccnc12)c1ccc(C(=O)OC)cc1 (centres undefined)	i	-0.1	i	6*	.	-12
OC(CNCc1cccnc1)COc1ccc2ccccc2c1 (centres undefined)	i	0.53	i	i	i	-6
